FGF22 binding: binders of human FGF22 protein, primary screen, FGF22 synaptogenesis inhibitor project, biophysical, thermal shift, single point. Fibroblast growth factor 22 (Homo sapiens), Q9HCT0. recombinant FGF22 thermal shift, SYPRO orange fluorescence; percent of sucrose octasulfate shift, DMSO zero. activity (Tm shift, normalised), % at 9.99 µM. actives 1.5% (n = 340,000). AID 651658, 2012;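 active = mean Tm shift, scaled 0 neutral to 100 positive control, at about 1.3% or above, every replicate too, limit read from the data; inconclusive = no clear call, values can overlap the other calls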
Target sequence (Q9HCT0 whole entry, looked up): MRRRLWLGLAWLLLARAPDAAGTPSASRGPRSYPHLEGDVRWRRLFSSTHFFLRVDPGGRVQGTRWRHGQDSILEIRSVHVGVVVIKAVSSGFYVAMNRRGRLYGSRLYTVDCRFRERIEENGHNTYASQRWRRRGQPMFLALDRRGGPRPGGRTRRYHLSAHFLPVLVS
XiGFP reactiv: activators of inactive X chromosome reactivation, primary screen, imaging, XiGFP fibroblasts, GFP high-content imaging, set 2; activation, % at 7.58 µM; XiGFP mouse fibroblasts, % GFP-positive cells imaging, 3 d; cells co-treated with 5-aza-dC sensitizer; scaled so ellipticine positive control = 100%; actives 0.055% (n = 360,000);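 active = mean normalized replicate activation at least 10% and every replicate at or above 10%; inconclusive = only one of the two criteria met; inactive = mean below 10% and not all replicates reach 10%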;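 also: 0% = median of on-plate neutral control wells and 100% = ellipticine 6 µM median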
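System: SV40-immortalized XiGFP fibroblast cells, line 68-5-11 / Incubation: 3-day compound exposure, then 15 min fixation at room temperature / Compound: single concentration per compound, delivered by pin transfer / Buffer or medium: DMEM plus 5-aza-dC sensitizer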
C2C12 statin: suppressors of statin myotoxicity in C2C12 myotubes, primary screen, cell-based, single point, plate reader; rescue of ATP level, % at 7.49 µM; actives 0.78% (n = 330,000); C2C12 myotubes + simvastatin, ATP luminescence, 48 h; scaled: DMSO 0, geranylgeraniol control 100;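 active = mean ATP rescue above about 67%, or every replicate alone reaching that limit, limit read from the data, passing the limit was not always enough; inconclusive = no clear call, values can overlap the other calls; inactive = mean under the limit and some replicate under it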;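 also: myotubes were challenged with 10 µM simvastatin during compound exposure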
DENV2 CPE: inhibitors of DENV2 cytopathic effect, primary screen, cell-based, plate reader, single concentration; actives 1.7% (n = 350,000); DENV2-infected cells, cytopathic effect rescue; CPE inhibition, % at 9.99 µM; in the data active = CPE inhibition above about 20%, passing the limit was not always enough; inconclusive = no clear call, values can overlap the other calls; tested in BHK-21 cells;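 also: 0% = median of neutral control wells and 100% = median of positive control wells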
PglD DTNB: C. jejuni PglD acetyltransferase inhibitors, primary screen, biochemical, DTNB colorimetric, single point; purified PglD enzyme, DTNB colorimetric CoA detection; inhibition, % at 12.5 µM; actives 0.098% (n = 360,000); in the data active = inhibition above about 16%, passing the limit was not always enough; inconclusive = no clear call, values can overlap the other calls
E-sel inducer: E-selectin induction in HUVECs, primary screen, imaging, HUVEC, immunofluorescence imaging, single point. normalized: neutral wells 0, TNF-alpha wells 100. P16581. activation, % at 7.58 µM. actives 0.37% (n = 260,000);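 active = mean E-selectin-positive cell signal at least 10% of the positive control, reached in at least 60% of replicates, without over 20% cell loss; inconclusive = no rule given, readout overlaps actives, possibly toxicity-flagged; inactive = the rest, including those meeting only one limit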
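Test system: HUVEC | Signal: Immunofluorescence imaging | Read-out: Percent E-selectin-positive cells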
An asterisk follows results filed as active. Most compounds without a hit are left out; they make up all but 3.3% or so of the library.

C[C@@H]1CN([C@H](C)CO)C(=O)Cc2cc(NS(=O)(=O)c3ccccc3)ccc2O[C@@H]1CN(C)S(=O)(=O)c1ccccc1 was read as FGF22 binding -0.2, XiGFP reactiv 0.1, C2C12 statin -10.1, DENV2 CPE -19.8, PglD DTNB 1.1 and E-sel inducer 0.5.
O=C(C[C@H]1CC[C@@H](NC(=O)c2ccncc2)[C@H](CO)O1)Nc1ccc(-c2ccccc2)cc1 was read as XiGFP reactiv 0.2, DENV2 CPE -3.7 and E-sel inducer 0.0.
`COc1cccc(-c2ccc3c(c2)O[C@@H](CN(C)C(=O)C2CCC2)[C@H](C)CN([C@@H](C)CO)S3(=O)=O)c1` gave FGF22 binding 0.3, XiGFP reactiv -1.1, C2C12 statin -11.0, DENV2 CPE -5.8, PglD DTNB -2.9 and E-sel inducer 0.5.
`CCCCC(=O)N1CCCC(c2nc3c(nnn3Cc3cc(C)ccc3C)c(=O)[nH]2)C1` (stereo not given) gave C2C12 statin 5.7 and PglD DTNB 2.7.
For Cc1noc(C)c1NC(=O)N(C)C[C@@H]1Oc2ccc(NC(=O)NC3CCCCC3)cc2C(=O)N([C@@H](C)CO)C[C@H]1C the results were FGF22 binding 0.0, XiGFP reactiv -1.1, C2C12 statin -7.5, DENV2 CPE 8.5, PglD DTNB -0.9 and E-sel inducer 0.0.
C[C@H](CO)N1C[C@H](C)[C@@H](CN(C)Cc2ccncc2)Oc2ccc(NC(=O)CCC(F)(F)F)cc2CC1=O was read as FGF22 binding 0.2, XiGFP reactiv 0.2, C2C12 statin -1.8, PglD DTNB -5.3 and E-sel inducer -5.3.
`C[C@@H]1CN([C@H](C)CO)S(=O)(=O)c2ccc(-c3ccc(C(=O)N(C)C)cc3)cc2O[C@@H]1CN(C)C(=O)C1CCCCC1` gave FGF22 binding -0.1, XiGFP reactiv -1.3, C2C12 statin -4.9, DENV2 CPE -8.7, PglD DTNB 3.0 and E-sel inducer 1.0.
COCC(=O)N1[C@H](CO)[C@H](c2ccccc2-c2ccccc2)[C@@H]1C#N was read as FGF22 binding 0.0, XiGFP reactiv 0.1, DENV2 CPE 44.6* and E-sel inducer 0.0.
Screening COc1ccc(-c2cc(C3CCN(C(=O)OC(C)(C)C)CC3)[nH]n2)cc1 returned FGF22 binding 0.1, XiGFP reactiv 0.0, DENV2 CPE -5.1 and E-sel inducer 2.6.
For Cc1ccc(S(=O)(=O)N(C)C[C@H]2OCCCC[C@H](C)Oc3ccc(NS(=O)(=O)c4c(C)noc4C)cc3C(=O)N([C@@H](C)CO)C[C@@H]2C)cc1 the results were FGF22 binding 0.2, XiGFP reactiv 0.0, DENV2 CPE 42.8* and PglD DTNB 2.1.
COc1ccc(-c2ccc([C@H]3[C@@H](CO)N4CCCCN(S(=O)(=O)c5cccs5)C[C@H]34)cc2)cc1 was read as FGF22 binding 0.4, XiGFP reactiv 0.0, DENV2 CPE 26.5*, PglD DTNB -1.5 and E-sel inducer 0.1.
Cc1ccc(S(=O)(=O)Nc2cccc3c2O[C@@H](CN(C)C(=O)Nc2ccc4c(c2)OCO4)[C@@H](C)CN([C@H](C)CO)C3=O)cc1 was read as FGF22 binding -1.2, XiGFP reactiv 0.4, C2C12 statin -17.2, DENV2 CPE 22.2*, PglD DTNB 0.6 and E-sel inducer -0.3.
`Cc1cc(OC(=O)c2ccc(S(=O)(=O)N3CCCC3)cc2)c([N+](=O)[O-])c(=O)[nH]1` gave FGF22 binding 42.9*, XiGFP reactiv 0.4, DENV2 CPE 8.3 and E-sel inducer 0.2.
Screening C[C@H]1CN([C@@H](C)CO)C(=O)c2cc(N(C)C)ccc2O[C@H]1CN(C)S(=O)(=O)c1ccccc1 returned FGF22 binding -0.5, XiGFP reactiv 0.2, C2C12 statin -17.0, DENV2 CPE 31.4*, PglD DTNB 1.1 and E-sel inducer 3.1.
For COc1ccc(C[C@@H]2CCn3cc(nn3)COCCCNC2=O)cc1 the results were XiGFP reactiv 0.1 and E-sel inducer 0.1.
O=C1NC[C@H](CC2CCCCC2)N(CC2CCCCC2)C1=O was read as FGF22 binding 0.0, XiGFP reactiv 0.0, C2C12 statin 107.3*, DENV2 CPE inconclusive, PglD DTNB -2.3 and E-sel inducer -0.2.
`CC(C)NC(=O)Nc1ccc2c(c1)CC(=O)N([C@@H](C)CO)C[C@H](C)[C@H](CN(C)S(=O)(=O)c1cccs1)O2` gave FGF22 binding -0.3, XiGFP reactiv -0.1, C2C12 statin -11.8, DENV2 CPE -6.8, PglD DTNB 3.7 and E-sel inducer 0.0.
`N#C[C@H]1[C@@H](c2ccccc2C2=CCCC2)[C@@H](CO)N1C(=O)C1CCOCC1` gave FGF22 binding 0.1, XiGFP reactiv 0.0, DENV2 CPE 35.6* and E-sel inducer 0.4.
`C[C@@H]1CN([C@@H](C)CO)C(=O)Cc2cc(NC(=O)CCCCCC(=O)Nc3ccccc3N)ccc2O[C@@H]1CN(C)C(=O)Nc1cccc2ccccc12` gave FGF22 binding -0.3, XiGFP reactiv 0.1, DENV2 CPE -7.6 and E-sel inducer -8.2.
COC(=O)[C@]12CCCCC=C1N(Cc1ccc(Cl)cc1Cl)C(=O)[C@H](CC(=O)NCc1cccc(C(F)(F)F)c1)C2 was read as FGF22 binding 1.5*, XiGFP reactiv 0.0, DENV2 CPE -7.3 and E-sel inducer 0.0.
Screening Cc1ccc(S(=O)(=O)Nc2cccc3c2O[C@@H](CN(C)Cc2ccc(C(=O)Nc4ccccc4N)cc2)[C@H](C)CN([C@@H](C)CO)C3=O)cc1 returned FGF22 binding -0.1, XiGFP reactiv -0.3, DENV2 CPE -8.6 and E-sel inducer 0.1.
Cc1c(C(=O)OCC(=O)N2CC(C)CC(C)C2)oc2ccccc12 (stereo not given) was read as FGF22 binding 45.9*, XiGFP reactiv 0.6, C2C12 statin 9.0, DENV2 CPE -3.5, PglD DTNB -6.4 and E-sel inducer -0.1.
For COc1ccc(NC(=O)N(C)C[C@H]2Oc3ccc(NC(=O)NC4CCCCC4)cc3C(=O)N([C@@H](C)CO)C[C@@H]2C)cc1 the results were FGF22 binding 0.1, XiGFP reactiv 0.1, C2C12 statin 35.9, DENV2 CPE 45.6*, PglD DTNB -0.4 and E-sel inducer -4.7.
For N#C[C@H]1[C@H](c2ccc(C#Cc3ccccc3F)cc2)[C@H](CO)N1C(=O)c1cccnc1 the results were FGF22 binding -0.2, XiGFP reactiv -0.1, C2C12 statin -0.9, DENV2 CPE -3.6, PglD DTNB -3.0 and E-sel inducer 0.6.
`O=C(C[C@@H]1CC[C@H]2[C@@H](COC[C@H](O)CN2C(=O)Nc2cc(Cl)cc(Cl)c2)O1)NCC1CCCCC1` gave FGF22 binding -0.6, XiGFP reactiv 0.2, C2C12 statin -23.8, DENV2 CPE -14.3, PglD DTNB -2.1 and E-sel inducer 0.9.
O=C(COC(=O)c1ccc(Cl)nc1)Nc1ccc(N2CCCCC2)cc1 was read as FGF22 binding -0.6, XiGFP reactiv 0.4, C2C12 statin 6.1, DENV2 CPE 61.6*, PglD DTNB 1.4 and E-sel inducer -0.3.
C[C@@H]1CN([C@@H](C)CO)C(=O)c2cc(NC(=O)CCC(F)(F)F)ccc2O[C@@H]1CN(C)Cc1ccc2c(c1)OCO2 was read as FGF22 binding 0.2, XiGFP reactiv -1.1, C2C12 statin 3.1, DENV2 CPE 29.1*, PglD DTNB 2.4 and E-sel inducer 0.0.
O=C(Cc1ccccc1)NCC(=O)OCC(=O)c1ccccc1Cl was read as FGF22 binding 112.3*, XiGFP reactiv 0.0, DENV2 CPE -2.0, PglD DTNB 3.4 and E-sel inducer -0.1.
Screening COc1ccc(S(=O)(=O)N(C)C[C@H]2OCCCC[C@H](C)Oc3ccc(NC(=O)c4ccncc4)cc3C(=O)N([C@H](C)CO)C[C@H]2C)cc1 returned FGF22 binding 0.0, XiGFP reactiv 0.3, DENV2 CPE 18.2, PglD DTNB 3.2 and E-sel inducer 1.4.
